Results on three compounds are retold here after ChEMBL document CHEMBL1156515.

The term inhibition denotes the drop in the measured response relative to a control, in per cent. A high value points to a strong effect.

Calls of active or inactive are those of the source. No cut-off for these calls is given here. Some results are limits rather than exact numbers.

The species named for test [1] is Rattus norvegicus. In words: Effect on GST fused rat AMPKalpha1 T172D mutant kinase.
The species named for test [2] is Mus musculus. In words: Effect on acetyl-CoA carboxylase phosphorylation in mouse embryonic fibroblasts expressing AMPK-alpha1+/+alpha2+/+ at 100 uM upto1 hrs by Western blot.
Test [3] is filed under the species Mus musculus. As to the kind of experiment: Effect on AMPK phosphorylation in wild type LKB1+/+ mouse longus muscle tissue at 100 uM by Western blot. The test is classed as tissue-based. In outline:
(§1)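 Extensor digitorum longus from overnight-fasted LKB1+/+ or muscle-specific LKB1−/− mice, mounted and incubated 1 hr at 37°C in KRB (pH 7.4, 2 mM pyruvate, gassed 95% O2/5% CO2) with compound (stock in DMSO); controls 0.1% DMSO. Muscles snap-frozen; lysates Western blotted for pT172 AMPK and pACC.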
(In general: Immunoblotting shows a protein as a band on a membrane.)

Test [4] is filed under the species Mus musculus. In words: Effect on AMPK phosphorylation in LKB1-/- mouse longus muscle tissue at 2 mM uM by Western blot. The test is classed as tissue-based. The procedure, abridged: (§2)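 EDL muscle from fasted LKB1+/+ or muscle-LKB1−/− mice, incubated 1 hr at 37°C in KRB pH 7.4 with 2 mM pyruvate, gassed 95% O2/5% CO2, with 2 mM AICAR. Lysates immunoblotted with phospho-Thr172 AMPK and phospho-ACC antibodies; ECL bands quantified by CCD imaging.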

For test [5], the system named is HeLa. As to the kind of experiment: Effect on AMPK phosphorylation in HeLa cells at 100 uM after 1 hr by immunoprecipitate kinase assay.
Test [6] concerns HeLa. In words: Effect on acetyl-CoA carboxylase phosphorylation in HeLa cells at 100 uM after 1 hr by densitometry. It counts as cell-based. In outline: (§3)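 HeLa cells exposed to 100 µM compound for 1 hr, with or without a 1 hr pretreatment with STO-609 (10 µg/ml). Lysates Western blotted for phospho-ACC, quantified by densitometry in arbitrary units. Means ± SEM of duplicates; 2 or more experiments.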

Test [7] is filed under the species Rattus norvegicus. In words: Effect on interaction between rat GST fused AMPK glycogen binding domain and glycogen at 0.5 uM. In outline:
(§4)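 β1 glycogen-binding domain (residues 65-182) fused to GST, expressed in E. coli BL21 and glutathione-purified. 2 µg incubated with bovine liver glycogen coupled to Sepharose in 50 mM Tris-HCl pH 7.5, 150 mM NaCl with compound. Load, supernatant and pellet anti-GST immunoblotted on infrared imager.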

Test [8] has as its system HeLa. As to the kind of experiment: Effect on AMPK activation in HeLa cells at 100 uM after 1 hr by immunoprecipitate kinase assay. The test is classed as cell-based. In outline: (§5)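 HeLa cells (MEM, 10% FBS, NEAA, penicillin/streptomycin) given 100 µM compound for 1 hr, with or without STO-609 (10 µg/ml) for 1 hr beforehand. Lysates in ice-cold NP-40 buffer; AMPK activity by immunoprecipitate kinase assay and Thr-172 phosphorylation by Western blot. Means ± SEM of duplicates, representative of 2 or more experiments.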

Test [9] deals with 5'-AMP-activated protein kinase catalytic subunit alpha-1 (Rattus norvegicus) (UniProt P54645). In words: Effect on GST fused rat AMPKalpha1 (1-333) kinase activation in presence of recombinant CaMKKbeta by Western blot. The procedure, abridged:
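GST fusions of rat AMPKα1 kinase domain, with or without the autoinhibitory region, made in bacteria and glutathione-Sepharose purified. Pre-incubated with MgATP with or without recombinant human CaMKKβ to phosphorylate Thr-172. Activity then measured with or without 1 µM compound, or samples Western blotted with anti-GST and anti-pT172.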

For test [10], the system named is Hepatocyte. In words: Effect on acetyl-CoA carboxylase phosphorylation in wild type AMPK expressing mouse AMPK-alpha1+/+alpha2+/+ primary hepatocytes upto 200 uM after 4 hrs by Western blot. The test is classed as cell-based. In outline:
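Primary hepatocytes from AMPKα1+/+α2+/+ mice exposed to compound concentrations up to 200 µM for 4 hr. Lysates immunoblotted with phosphospecific and total ACC antibodies.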

The species named for test [11] is Mus musculus. In words: Effect on acetyl-CoA carboxylase phosphorylation in mouse embryonic fibroblasts expressing AMPK-alpha1+/+alpha2+/+ upto 300 uM by Western blot. The procedure, abridged:
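MEFs from AMPKα1+/+/α2+/+ mice (DMEM, 10% FBS, NEAA, 1 mM pyruvate, antibiotics) given compound at graded concentrations up to 300 µM for 1 h. Lysates Western blotted for phospho- and total ACC, quantified by densitometry (arbitrary units). Means ± SEM of duplicates, representative of 2 or more experiments.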

Test [12] relates to HeLa. As to the kind of experiment: Reduction of AMPK activation in HeLa cells at 100 uM after 1 hr in presence of STO-609 by immunoprecipitate kinase assay. It counts as cell-based. The procedure, abridged: as §5
The species entered for test [13] is Mus musculus. In words: Increase in acetyl-CoA carboxylase phosphorylation in TAK1+/+ mouse embryonic fibroblast at 100 uM after 1 hr by densitometry. In outline:
(§6)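 TAK1+/+ and TAK1−/− MEFs treated with 100 µM compound for 1 hr; lysates Western blotted and ACC phosphorylation quantified by densitometry in arbitrary units. Means ± SEM of duplicates, representative of 2 or more experiments.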

The species named for test [14] is Mus musculus. As to the kind of experiment: Effect on AMPK phosphorylation in wild type LKB1+/+ mouse longus muscle tissue at 2 mM uM by Western blot. The test is classed as tissue-based. The procedure, abridged: as §2
For test [15], the species on record is Rattus norvegicus. In words: Effect on interaction between rat GST fused AMPK glycogen binding domain and glycogen at 5 uM. In outline: as §4
Test [16] is filed under the species Mus musculus. As to the kind of experiment: Effect on acetyl-CoA carboxylase phosphorylation in wild type LKB1+/+ mouse longus muscle tissue at 100 uM by Western blot. It counts as tissue-based. The procedure, abridged: as §1
The species named for test [17] is Mus musculus. As to the kind of experiment: Effect on acetyl-CoA carboxylase phosphorylation in LKB1-/-mouse longus muscle tissue at 100 uM by Western blot. It counts as tissue-based. The procedure, abridged: as §1
Test [18] is filed under the species Mus musculus. As to the kind of experiment: Effect on acetyl-CoA carboxylase phosphorylation in mouse embryonic fibroblasts expressing AMPK-alpha1+/+alpha2+/+ at 100 uM after 15 mins by Western blot.
The species named for test [19] is Mus musculus. As to the kind of experiment: Effect on acetyl-CoA carboxylase phosphorylation in wild type LKB1+/+ mouse longus muscle tissue at 2 mM uM by Western blot. The test is classed as tissue-based. The procedure, abridged: as §2
Test [20] addresses 5'-AMP-activated protein kinase catalytic subunit alpha-1 (Rattus norvegicus) (UniProt P54645). As to the kind of experiment: Activation of rat AMPK alpha-1-alpha-2beta-1-gamma-1 kinase upto 5 uM in presence of saturating concentration of 200 uM AMP.
Test [21] relates to HeLa. In words: Effect on AMPK phosphorylation in HeLa cells at 100 uM after 1 hr by immunoprecipitate kinase assay. The test is classed as cell-based. The procedure, abridged:
as §5

Test [22] is filed under the species Mus musculus. As to the kind of experiment: Effect on acetyl-CoA carboxylase phosphorylation in LKB1-/-mouse longus muscle tissue at 2 mM uM by Western blot. The test is classed as tissue-based. In outline:
as §2

In test [23] the test system is HeLa. As to the kind of experiment: Reduction of AMPK phosphorylation in HeLa cells at 100 uM after 1 hr in presence of STO-609 by immunoprecipitate kinase assay. The test is classed as cell-based. The procedure, abridged:
as §5

The species entered for test [24] is Mus musculus. In words: Increase in acetyl-CoA carboxylase phosphorylation in TAK1-/- mouse embryonic fibroblast at 100 uM after 1 hr by densitometry. In outline:
as §6

The target in test [25] is Serine/threonine-protein kinase pim-1 (Homo sapiens) (UniProt P11309). In words: Inhibition of PIM1 at 10 uM. The procedure, abridged:
(§7)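 Single-concentration selectivity screen at 10 µM across a 76-protein-kinase panel, assayed per earlier methods. Duplicate assays; activity expressed as % of no-compound control ± standard deviation.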

Test [26] addresses Serine/threonine-protein kinase pim-3 (Homo sapiens) (UniProt Q86V86). As to the kind of experiment: Inhibition of PIM3 at 10 uM. In outline:
as §7

The species named for test [27] is Mus musculus. In words: Effect on AMPK phosphorylation in LKB1-/- mouse longus muscle tissue at 100 uM by Western blot. It counts as tissue-based. In outline: as §1
Test [28] deals with HeLa. As to the kind of experiment: Reduction of acetyl-CoA carboxylase phosphorylation in HeLa cells at 100 uM after 1 hr in presence of STO-609 by densitometry. It counts as cell-based. The procedure, abridged: as §3
The species named for test [29] is Rattus norvegicus. In words: Protection against dephosphorylation of rat AMPK incubated with protein phosphatase 2Calpha at 1 uM in presence of magnesium. In outline:
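Purified rat liver AMPK incubated with recombinant protein phosphatase-2Cα (9 ng) plus 5 mM MgCl2 with or without 1 µM compound; remaining AMPK activity measured. Controls lacked Mg2+ or added 200 µM AMP.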

Test [30] has as its system HeLa. In words: Effect on acetyl-CoA carboxylase phosphorylation in HeLa cells at 1 uM after 5 mins by densitometry. The test is classed as cell-based. The procedure, abridged: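 HeLa cells grown in MEM with 10% FBS, NEAA and antibiotics. Cells were exposed for 5 min, with or without 1 h STO-609 (10 µg/ml) pretreatment, then lysed in NP-40 buffer. Lysates (10-30 µg protein) were Western blotted for phospho-ACC with ECL detection, and densitometry was given in arbitrary units. Means ± SEM of duplicates, representative of 2 or more experiments.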

Test [31] relates to HeLa. In words: Effect on AMPK activation in HeLa cells at 1 uM after 5 mins by immunoprecipitate kinase assay. The test is classed as cell-based. The procedure, abridged:
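HeLa cells grown in Minimum Essential Eagle's Medium with 10% FBS, NEAA, penicillin and streptomycin. Cells were exposed for 5 min, with or without 1 h pretreatment with STO-609 (10 µg/ml). They were lysed in ice-cold NP-40 buffer, and AMPK activity was measured by immunoprecipitate kinase assay. Means ± SEM of duplicates, representative of 2 or more experiments.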

Test [32] is filed under the species Mus musculus. As to the kind of experiment: Effect on acetyl-CoA carboxylase phosphorylation in mouse embryonic fibroblasts expressing AMPK-alpha1+/+alpha2+/+ upto 300 uM after 4 hrs by Western blot.

Sequence of 5'-AMP-activated protein kinase catalytic subunit alpha-1 (Rattus norvegicus) (P54645 whole entry, the tested form may be a part): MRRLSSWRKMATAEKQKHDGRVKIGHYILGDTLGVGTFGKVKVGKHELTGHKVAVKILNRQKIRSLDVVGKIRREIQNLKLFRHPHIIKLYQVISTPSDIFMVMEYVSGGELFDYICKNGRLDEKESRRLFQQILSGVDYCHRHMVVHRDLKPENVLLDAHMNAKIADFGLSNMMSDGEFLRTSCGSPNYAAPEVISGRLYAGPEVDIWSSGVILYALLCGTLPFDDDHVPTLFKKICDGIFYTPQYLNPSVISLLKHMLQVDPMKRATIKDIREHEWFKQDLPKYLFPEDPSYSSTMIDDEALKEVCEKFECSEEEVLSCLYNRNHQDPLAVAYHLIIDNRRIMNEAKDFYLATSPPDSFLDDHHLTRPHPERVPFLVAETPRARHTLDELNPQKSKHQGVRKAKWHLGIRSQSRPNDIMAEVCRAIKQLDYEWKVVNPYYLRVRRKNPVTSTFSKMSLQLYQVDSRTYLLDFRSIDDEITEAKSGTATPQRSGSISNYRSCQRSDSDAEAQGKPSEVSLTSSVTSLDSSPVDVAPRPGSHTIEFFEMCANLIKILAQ
Sequence of Serine/threonine-protein kinase pim-1 (Homo sapiens) (P11309 whole entry, looked up): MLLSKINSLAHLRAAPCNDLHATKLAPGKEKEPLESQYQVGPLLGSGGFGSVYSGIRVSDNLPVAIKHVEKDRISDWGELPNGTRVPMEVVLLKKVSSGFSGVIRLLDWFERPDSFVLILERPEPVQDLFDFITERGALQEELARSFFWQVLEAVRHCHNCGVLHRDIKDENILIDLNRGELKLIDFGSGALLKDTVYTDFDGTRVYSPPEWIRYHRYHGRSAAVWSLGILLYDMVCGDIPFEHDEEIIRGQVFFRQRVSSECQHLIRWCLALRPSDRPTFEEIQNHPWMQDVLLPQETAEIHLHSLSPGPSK

As to `N#Cc1c(O)c2c(-c3ccc(-c4ccccc4O)cc3)csc2[nH]c1=O`, the result in test [1], in [4], in [7], in [9], in [15] and in [17] was inactive. Also, the result in [22] and in test [27] was inactive. The result in test [2], in test [3], in [5], in test [6], in test [8] and in test [10] was Active. For the same compound, the outcome in test [11], in test [12], in test [13], in test [14], in test [16] and in test [18] was Active. The result in [19], in [21], in test [23], in [24], in test [28] and in [29] was Active. Besides, the Activity in test [20] is 1.4. Further, the inhibition in test [25] and in test [26] was > 50% throughout.
Regarding `CC(O)[C@]1(C)CC[C@H]([C@]2(C)CC[C@@H](C[C@H](O)[C@H](C)[C@H](O)[C@H](C)/C=C/C[C@@H](C)C[C@@H](C)/C(O)=C/C(=O)[C@@H](C)C[C@@H](C)C[C@H](C)CCC(=O)O)O2)O1` (single isomer, unassigned), the result in [30] and in test [31] was Active.
On to `NC(=O)c1ncn([C@@H]2O[C@H](COP(=O)(O)O)[C@@H](O)[C@H]2O)c1N`, for which the outcome in [32] was Active.
